Columns and labels:
[1] = Relaxivity, measured in phosphate buffer saline (PBS); assay type: ADME
Procedure, shortened: (§1)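 T1 was read at 20 MHz (0.47 T) and 37 °C, in triplicate, with recycle delay 5× T1. Five sequential additions of 1–10 mM chelate were titrated into PBS (10 mM phosphate, 150 mM NaCl, pH 7.4) or into 4.5% HSA (fraction V) in PBS. r1 was taken from the titration.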

[2] = Area under concentration versus time curve, 0-30 min; assay type: ADME; design: time < 0.5 hr; conditions: 0.5 h
Procedure, shortened: (§2)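 Unanesthetized male Sprague-Dawley rats (150-250 g, n = 2-5) received 153Gd-labeled chelate via tail vein catheter at 0.1 mmol/kg. Plasma was separated from heparinized blood and Gd was measured by ICP. Concentration-time data were fitted biexponentially. Elimination half-life = 0.693/β and Vd = dose/B. AUC 0-30 min was computed per animal by the trapezoidal rule. Values are mean ± 1 SD.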

Rattus norvegicus [3] = species on record: Rattus norvegicus; assay: Elimination of half-life in rat; assay type: ADME, organism-based; conditions: in vivo; procedure, shortened: as §2
Rattus norvegicus [4] = species on record: Rattus norvegicus; assay: Volume of distribution, steady state in rat; assay type: ADME, organism-based; conditions: in vivo; procedure, shortened: as §2
Albumin [5] = target: T1, Albumin (Homo sapiens, UniProt P02768); assay: Percentage of compound (0.1 mM) bound to human serum albumin (4.5%); conditions: 100 µM
T1 sequence (P02768 whole entry): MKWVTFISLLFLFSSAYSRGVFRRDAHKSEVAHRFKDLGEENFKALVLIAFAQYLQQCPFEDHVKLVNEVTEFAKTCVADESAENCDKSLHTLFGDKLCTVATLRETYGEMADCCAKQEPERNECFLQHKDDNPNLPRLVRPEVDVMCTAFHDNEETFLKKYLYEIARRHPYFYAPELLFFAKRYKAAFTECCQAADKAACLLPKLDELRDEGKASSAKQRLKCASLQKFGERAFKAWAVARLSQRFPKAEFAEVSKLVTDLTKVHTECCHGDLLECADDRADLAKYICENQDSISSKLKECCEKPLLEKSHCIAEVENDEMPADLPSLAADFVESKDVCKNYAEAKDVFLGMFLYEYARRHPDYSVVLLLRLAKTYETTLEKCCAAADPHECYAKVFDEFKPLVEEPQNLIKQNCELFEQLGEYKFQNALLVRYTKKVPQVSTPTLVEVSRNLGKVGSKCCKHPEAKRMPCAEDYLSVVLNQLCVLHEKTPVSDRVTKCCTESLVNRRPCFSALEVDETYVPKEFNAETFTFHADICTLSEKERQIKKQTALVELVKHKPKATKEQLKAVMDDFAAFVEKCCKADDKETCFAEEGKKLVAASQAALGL
Procedure, shortened: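 Ultrafiltration, in duplicate. 153Gd-labeled chelate was added to 4.5% HSA to 0.1 mM total Gd. An aliquot was counted, and 400 μL was centrifuged through a 5000 NMWL filter at room temperature (22 ± 1 °C). The unbound fraction came from filtrate counts.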

Rattus norvegicus [6] = species on record: Rattus norvegicus; assay: Percent of biliary excretion measured in 24 hr in rat; assay type: ADME, organism-based, Bile; conditions: in vivo
Procedure, shortened: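 Rats were dosed i.v. at 0.1 mmol/kg with 153Gd-labeled chelate (male Sprague-Dawley, 150-250 g) and housed in metabolic cages to collect urine and feces. They were sacrificed at 24 h. Tissues and excreta were gamma counted, and % injected dose = sample CPM / injected CPM × 100.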

Albumin [7] = target: T1, Albumin; assay: Observed relaxivity bound to human serum albumin (4.5%); procedure, shortened: as §1
[8] = Area under plasma 1/T1 versus time curve, 0-30 min; assay type: ADME, cell-free; design: concentration or dose not given beside the values
Procedure, shortened: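 Male Sprague-Dawley rats (150-250 g, n = 2-5, unanesthetized) were given 0.1 mmol/kg 153Gd chelate i.v. by tail vein catheter. Plasma water T1 was measured on a Minispec in triplicate, and plasma Δ1/T1 was followed over time. AUC 0-30 min was calculated per animal by the trapezoidal rule. Values are mean ± 1 SD.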

| Substance | Relaxivity [1] | AUC conc [2] | T1/2 beta (Rattus norvegicus [3]) | Vdss (Rattus norvegicus [4]) | Bound (Albumin [5]) | Excretion (Rattus norvegicus [6]) | Observed relaxivity (Albumin [7]) | AUC 1/T1 [8] |
| --- | --- | --- | --- | --- | --- | --- | --- | --- |
| Bis-[N-methyl-D-glucamine]-{(2-((2-naphthyl)methyl)-diethylenetriaminepentaacetato)(aquo)-gadolinium (III)} | 5.5 mM⁻¹ s⁻¹ | 2.58 mM·min | 6.8 min | 0.44 L/kg | 30% | 64.3% | 16.3 mM⁻¹ s⁻¹ | 40.1 s-1 min |
| Bis-[N-methyl-D-glucamine]-{(2-(octyldiethylenetriamine)diethylenetriaminepentaacetato)(aquo)-gadolinium (III)} | 5.9 mM⁻¹ s⁻¹ | 3.06 mM·min | 6.2 min | 0.62 L/kg | 44% | 66.9% | 20.7 mM⁻¹ s⁻¹ | 69.7 s-1 min |
| DIETHYLENETRIAMINEPENTAACETATO AQUO GADOLINIUM (III) | 4.6 mM⁻¹ s⁻¹ | 6.21 mM·min | 15.4 min | 0.28 L/kg | 0% | 6.3% | 4.6 mM⁻¹ s⁻¹ | 46.4 s-1 min |
| Tris-[N-methyl-D-glucamine]-{(2-(R)-[(2-(1-naphthyl)-ethyl)phosphonooxymethyl]diethylenetriaminepentaacetato)(aquo)-gadolinium (III)} | 6 mM⁻¹ s⁻¹ | 5.57 mM·min | 14.3 min | 0.32 L/kg | 40% | 17% | 19.5 mM⁻¹ s⁻¹ | 94.2 s-1 min |
| Tris-[N-methyl-D-glucamine]-{(2-(R)-[octylphosphonooxymethyl]diethylenetriaminepentaacetato)(aquo)-gadolinium (III)} | 6.1 mM⁻¹ s⁻¹ | 5.96 mM·min | 14.3 min | 0.31 L/kg | 54% | 17.7% |  | 150 s-1 min |
| Trisodium-{(2-(R)-[(4,4-diphenylcyclohexyl)phosphonooxymethyl]diethylenetriaminepentaacetato)(aquo)-gadolinium (III)} | 6.6 mM⁻¹ s⁻¹ | 9.35 mM·min | 23.1 min | 0.24 L/kg | 88% | 15.8% | 42 mM⁻¹ s⁻¹ | 285 s-1 min |

Reference: ChEMBL document CHEMBL1135968, “The effect of a phosphodiester linking group on albumin binding, blood half-life, and relaxivity of intravascular diethylenetriaminepentaacetato aquo gadolinium(III) MRI contrast agents” (J Med Chem, 2002)
